Test results reported in ChEMBL document CHEMBL5058577, “EUbOPEN Chemogenomics Library 2 (Multiplex)” (2022).

System: Fibroblast
Test: Multiplex assay against human fibroblast
Type: toxicity, cell-based
How it was run: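 Cells were classed with CellPathfinder machine-learning gating, first as Hoechst high-intensity objects or normal cells, then (normal cells) as healthy, pyknosed or fragmented nuclei, and finally (pyknosed cells) as mitotic or apoptotic. Staining of live cells at seeding used Hoechst33342, BioTracker Green Microtubule Cytoskeleton Dye, MitoTracker Red and Annexin V Alexa Fluor 680, with imaging on a CQ1 microscope at 37°C and 5% CO2 after compound addition. Tubulin, mitochondrial-mass and membrane-permeability phenotypes are per cents of healthy-nucleus cells.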

[1] = 12 h, 1 µM, compound concentration 1 uM, replicate 1
[2] = 12 h, 1 µM, compound concentration 1 uM, replicate 2
[3] = 12 h, 10 µM, compound concentration 10 uM, replicate 1
[4] = 12 h, 10 µM, compound concentration 10 uM, replicate 2
[5] = 24 h, 1 µM, compound concentration 1 uM, replicate 1
[6] = 24 h, 1 µM, compound concentration 1 uM, replicate 2
[7] = 24 h, 10 µM, compound concentration 10 uM, replicate 1
[8] = 24 h, 10 µM, compound concentration 10 uM, replicate 2
[9] = 48 h, 1 µM, compound concentration 1 uM, replicate 1
[10] = 48 h, 1 µM, compound concentration 1 uM, replicate 2
[11] = 48 h, 10 µM, compound concentration 10 uM, replicate 1
[12] = 48 h, 10 µM, compound concentration 10 uM, replicate 2

## COC(c1ccccc1)(c1ccccc1)[C@H](Oc1nc(C)cc(C)n1)C(=O)O [AMBRISENTAN]
[1]
  Population Apoptotic (%): 68%
  Population Fragmented Nuclei (%): 13%
  Population Healthy Nuclei (%): 66%
  Population Hoechst High Intensity Objects (%): 1%
  Population Membrane Permeable-Phenotype (%): 0%
  Population Mitochondria Different-Phenotype (%): 4%
  Population Mitotic Cells (%): 31%
  Population Normal (%): 98%
  Population Pyknosed Nuclei (%): 19%
  Population Tubulin-Different-Phenotype (%): 29%
  Total Cell Count: 97
[2]
  Population Apoptotic (%): 30%
  Population Fragmented Nuclei (%): 18%
  Population Healthy Nuclei (%): 56%
  Population Hoechst High Intensity Objects (%): 4%
  Population Membrane Permeable-Phenotype (%): 1%
  Population Mitochondria Different-Phenotype (%): 6%
  Population Mitotic Cells (%): 69%
  Population Normal (%): 95%
  Population Pyknosed Nuclei (%): 25%
  Population Tubulin-Different-Phenotype (%): 37%
  Total Cell Count: 163
[3]
  Population Apoptotic (%): 56%
  Population Fragmented Nuclei (%): 8%
  Population Healthy Nuclei (%): 70%
  Population Hoechst High Intensity Objects (%): 5%
  Population Membrane Permeable-Phenotype (%): 0%
  Population Mitochondria Different-Phenotype (%): 11%
  Population Mitotic Cells (%): 43%
  Population Normal (%): 94%
  Population Pyknosed Nuclei (%): 21%
  Population Tubulin-Different-Phenotype (%): 25%
  Total Cell Count: 145
[4]
  Population Apoptotic (%): 33%
  Population Fragmented Nuclei (%): 39%
  Population Healthy Nuclei (%): 25%
  Population Hoechst High Intensity Objects (%): 4%
  Population Membrane Permeable-Phenotype (%): 5%
  Population Mitochondria Different-Phenotype (%): 0%
  Population Mitotic Cells (%): 66%
  Population Normal (%): 95%
  Population Pyknosed Nuclei (%): 34%
  Population Tubulin-Different-Phenotype (%): 35%
  Total Cell Count: 82
[5]
  Population Apoptotic (%): 62%
  Population Fragmented Nuclei (%): 15%
  Population Healthy Nuclei (%): 67%
  Population Hoechst High Intensity Objects (%): 2%
  Population Membrane Permeable-Phenotype (%): 0%
  Population Mitochondria Different-Phenotype (%): 4%
  Population Mitotic Cells (%): 37%
  Population Normal (%): 97%
  Population Pyknosed Nuclei (%): 17%
  Population Tubulin-Different-Phenotype (%): 38%
  Total Cell Count: 95
[6]
  Population Apoptotic (%): 34%
  Population Fragmented Nuclei (%): 14%
  Population Healthy Nuclei (%): 62%
  Population Hoechst High Intensity Objects (%): 5%
  Population Membrane Permeable-Phenotype (%): 3%
  Population Mitochondria Different-Phenotype (%): 3%
  Population Mitotic Cells (%): 65%
  Population Normal (%): 94%
  Population Pyknosed Nuclei (%): 23%
  Total Cell Count: 158
[7]
  Population Apoptotic (%): 69%
  Population Fragmented Nuclei (%): 12%
  Population Healthy Nuclei (%): 68%
  Population Hoechst High Intensity Objects (%): 7%
  Population Membrane Permeable-Phenotype (%): 0%
  Population Mitochondria Different-Phenotype (%): 11%
  Population Mitotic Cells (%): 30%
  Population Normal (%): 92%
  Population Pyknosed Nuclei (%): 18%
  Population Tubulin-Different-Phenotype (%): 29%
  Total Cell Count: 149
[8]
  Population Apoptotic (%): 27%
  Population Fragmented Nuclei (%): 46%
  Population Healthy Nuclei (%): 27%
  Population Hoechst High Intensity Objects (%): 5%
  Population Membrane Permeable-Phenotype (%): 5%
  Population Mitochondria Different-Phenotype (%): 10%
  Population Mitotic Cells (%): 72%
  Population Normal (%): 94%
  Population Pyknosed Nuclei (%): 26%
  Population Tubulin-Different-Phenotype (%): 36%
  Total Cell Count: 73
[9]
  Population Apoptotic (%): 60%
  Population Fragmented Nuclei (%): 19%
  Population Healthy Nuclei (%): 64%
  Population Hoechst High Intensity Objects (%): 4%
  Population Membrane Permeable-Phenotype (%): 1%
  Population Mitochondria Different-Phenotype (%): 5%
  Population Mitotic Cells (%): 40%
  Population Normal (%): 95%
  Population Pyknosed Nuclei (%): 16%
  Population Tubulin-Different-Phenotype (%): 28%
  Total Cell Count: 93
[10]
  Population Apoptotic (%): 61%
  Population Fragmented Nuclei (%): 24%
  Population Healthy Nuclei (%): 54%
  Population Hoechst High Intensity Objects (%): 0%
  Population Membrane Permeable-Phenotype (%): 4%
  Population Mitochondria Different-Phenotype (%): 10%
  Population Mitotic Cells (%): 38%
  Population Normal (%): 99%
  Population Pyknosed Nuclei (%): 20%
  Population Tubulin-Different-Phenotype (%): 42%
  Total Cell Count: 154
[11]
  Population Apoptotic (%): 61%
  Population Fragmented Nuclei (%): 14%
  Population Healthy Nuclei (%): 71%
  Population Hoechst High Intensity Objects (%): 7%
  Population Membrane Permeable-Phenotype (%): 1%
  Population Mitochondria Different-Phenotype (%): 10%
  Population Mitotic Cells (%): 38%
  Population Normal (%): 92%
  Population Pyknosed Nuclei (%): 13%
  Population Tubulin-Different-Phenotype (%): 34%
  Total Cell Count: 145
[12]
  Population Apoptotic (%): 71%
  Population Fragmented Nuclei (%): 50%
  Population Healthy Nuclei (%): 31%
  Population Hoechst High Intensity Objects (%): 3%
  Population Membrane Permeable-Phenotype (%): 0%
  Population Mitochondria Different-Phenotype (%): 0%
  Population Mitotic Cells (%): 28%
  Population Normal (%): 96%
  Population Pyknosed Nuclei (%): 18%
  Population Tubulin-Different-Phenotype (%): 62%
  Total Cell Count: 79
